Key:
Trypanosoma cruzi [1] = assay: Antitrypanosomal activity against trypomastigote stage of Trypanosoma cruzi Y infected in monkey LLC-MK2 cells after 96 hrs by Pizzi-Brener method; type: functional, organism-based
Trypanosoma cruzi [2] = assay: Antitrypanosomal activity against amastigote stage of Trypanosoma cruzi Y infected in monkey LLC-MK2 cells after 96 hrs by Geimsa staining-based light microscopy; type: functional, organism-based; conditions: LLC-MK2, 96 h
In short: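 LLCMK2 monolayers (2.5 x 10^5 cells/mL, 24 h, 37 °C, 5% CO2) infected with trypomastigotes at 10 per host cell for 24 h, washed, treated with compound (0.1 to 50 μM) 96 h. Methanol-fixed, Giemsa-stained, 200 cells counted; survival index (% infected × amastigotes/cell); IC50 by nonlinear regression.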

Trypanosoma cruzi [3] = assay: Antitrypanosomal activity against epimastigote stage of Trypanosoma cruzi Y after 96 hrs by hemocytometry; type: functional, organism-based
In short: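 Log-phase parasites (promastigotes 3-day, Warren's medium + 10% FBS, 25°C; epimastigotes 4-day, LIT + 10% FBS, 28°C) seeded at 1 × 10^6 cells/mL with compound (0.1-100 µM; DMSO ≤1%). Promastigotes read at 72 h, epimastigotes at 96 h, by hemocytometer counting. IC50 by nonlinear regression.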

[4] = Selectivity ratio of CC50 for monkey LLC-MK2 cells to IC50 for epimastigote stage of epimastigote stage of Trypanosoma cruzi Y
[5] = Selectivity ratio of CC50 to IC50 for promastigote stage of Leishmania amazonensis WHOM/BR/75/JOSEFA; parameters: reference not given here
[6] = Selectivity ratio of CC50 for monkey LLC-MK2 cells to IC50 for amastigote stage of Trypanosoma cruzi Y; type: ADME, cell-based; conditions: read-out: Ratio CC50/IC50
[7] = Selectivity ratio of CC50 for monkey LLC-MK2 cells to IC50 for epimastigote stage of epimastigote stage of Trypanosoma cruzi Y; type: ADME, cell-based; conditions: read-out: Ratio CC50/IC50
[8] = Selectivity ratio of CC50 for mouse J774A1 cells to IC50 for promastigote stage of Leishmania amazonensis WHOM/BR/75/JOSEFA; type: ADME, cell-based, J774.A1; conditions: read-out: Ratio CC50/IC50
Leishmania amazonensis [9] = assay: Antileishmanial activity against promastigote stage of Leishmania amazonensis WHOM/BR/75/JOSEFA after 72 hrs by hemocytometry; type: functional, organism-based
[10] = Selectivity ratio of CC50 for monkey LLC-MK2 cells to EC50 for trypomastigote stage of Trypanosoma cruzi Y; type: ADME, cell-based; conditions: read-out: Ratio CC50/EC50
Leishmania amazonensis [11] = assay: Antileishmanial activity against amastigote stage of Leishmania amazonensis WHOM/BR/75/JOSEFA infected in BALB/c mouse peritoneal macrophages after 72 hrs by Geimsa staining-based light microscopy; type: functional, organism-based
[12] = Selectivity ratio of CC50 for BALB/c mouse peritoneal macrophages to IC50 for amastigote stage of Leishmania amazonensis WHOM/BR/75/JOSEFA

SMILES | EC50 (Trypanosoma cruzi [1]) [µM] | IC50 (Trypanosoma cruzi [2]) [µM] | IC50 (Trypanosoma cruzi [3]) [µM] | selectivity ratio [4] | selectivity ratio [5] | selectivity ratio [6] | selectivity ratio [7] | selectivity ratio [8] | IC50 (Leishmania amazonensis [9]) [nM] | selectivity ratio [10] | IC50 (Leishmania amazonensis [11]) [µM] | Ratio CC50/IC50 [12]
COc1ccc(-c2nc3ccccc3nc2-c2ccc(OC)cc2)cc1 | > 100 | 8.6 | 36.6 | 9 | 19.7 | 38.4 | 9 | 19.7 | 30000 | – | – | –
CS/C(=C/[N+](=O)[O-])Nc1ccc(N(C)C)cc1 | 35 | – | 31.8 | 6.6 | 18.9 | – | 6.6 | 18.9 | 52800 | 6 | – | –
COc1ccc2nc(-c3ccccc3)c(S(C)(=O)=O)nc2c1 | 48.1 | – | 28.4 | 9.3 | 4.1 | – | 9.3 | 4.1 | 24700 | 5.5 | – | –
c1ccc(-c2nc3ccccc3nc2-c2ccc(OCCN3CCCCC3)cc2)cc1 | 20.3 | – | 21.4 | 1.8 | 29.6 | – | 1.8 | 29.6 | 1900 | 1.8 | – | –
COc1ccc2nc(Cl)c([S+](C)[O-])nc2c1 (stereo not drawn) | 4.2 | – | 0.5 | 39.2 | 27.8 | – | 39.2 | 27.8 | 800 | 4.4 | 4.6 | 4.9
C[S+]([O-])c1nc2ccc(Cl)cc2nc1Cl (stereo not drawn) | 1.7 | – | 0.1 | 54.2 | 108 | – | 54.2 | 108 | 100 | 2.9 | 1.5 | 9
CS(=O)(=O)c1nc2ccccc2nc1Cl | 6.4 | > 15 | 0.6 | 70.1 | 14.4 | – | 70.1 | 14.4 | 1600 | 7.3 | – | –
COc1ccc2nc(S(C)(=O)=O)c(Cl)nc2c1 | 9.8 | – | 3.1 | 7.5 | 7.6 | – | 7.5 | 7.6 | 2900 | 2.4 | – | –
CS(=O)(=O)c1nc2ccc(Br)cc2nc1Cl | 1.8 | 13.5 | 0.3 | 49.6 | 71.8 | 1.1 | 49.6 | 71.8 | 200 | 7 | 1.4 | 9.9
CS(=O)(=O)c1nc2ccc(Cl)cc2nc1Cl | 6.9 | 8.6 | 0.3 | 25.9 | 66 | 0.9 | 25.9 | 66 | 200 | 4.1 | 3.1 | 4.3
CCCCNc1nc2ccccc2nc1S(C)(=O)=O | 15.7 | – | 4.4 | 5.5 | 11.4 | – | 5.5 | 11.4 | 2900 | 1.5 | – | –
CS(=O)(=O)c1nc2ccccc2nc1NCCO | 22.6 | – | 4.2 | 4.4 | 13 | – | 4.4 | 13 | 2900 | 0.8 | – | –
COc1ccc2nc(NC3CCCCC3)c(S(C)(=O)=O)nc2c1 | 27.7 | > 25 | 2.2 | 20.8 | 18.1 | – | 20.8 | 18.1 | 2900 | 1.6 | 20.2 | 2.6
CCCCNc1nc2cc(OC)ccc2nc1S(C)(=O)=O | 41.2 | – | 55.3 | 1.6 | 5.5 | – | 1.6 | 5.5 | 32200 | 2.1 | – | –
COc1ccc2nc(S(C)(=O)=O)c(NC3CCCCC3)nc2c1 | 23.6 | – | 29.1 | 2.7 | 6.5 | – | 2.7 | 6.5 | 14700 | 3.3 | – | –
COc1ccc2nc(S(C)(=O)=O)c(NCC(C)C)nc2c1 | 24.8 | – | 55.4 | 1.5 | 3.6 | – | 1.5 | 3.6 | 27800 | 3.3 | – | –
COc1ccc2nc(S(C)(=O)=O)c(NCCC(C)C)nc2c1 | 22.9 | – | 38 | – | – | – | 2.6 | 5 | 21200 | 4.2 | – | –
CCCCNc1nc2cc(Br)ccc2nc1S(C)(=O)=O | 5.6 | > 25 | 2.3 | 43.7 | 28.3 | – | 43.7 | 28.3 | 1600 | 17.8 | – | –
CS(=O)(=O)c1nc2ccc(Br)cc2nc1NCCO | 8.2 | 7.4 | 1.6 | 3.4 | 40.3 | 0.8 | 3.4 | 40.3 | 800 | 0.7 | – | –
COc1ccc2nc(NCC(C)C)c(S(C)(=O)=O)nc2c1 | 11.7 | 14.9 | 3.1 | 22.6 | 22.8 | 4.7 | 22.6 | 22.8 | 2600 | 6 | – | –
CCCCNc1nc2cc(Cl)ccc2nc1S(C)(=O)=O | 9 | – | 2.3 | 93.4 | 50.6 | – | 93.4 | 50.6 | 1400 | 23.8 | – | –
CS(=O)(=O)c1nc2ccc(Cl)cc2nc1NC1CCCCC1 | 3.9 | 9.6 | 2 | 38.3 | 15 | 7.9 | 38.3 | 15 | 2200 | 19.6 | – | –
C[S+]([O-])c1nc2ccc(Cl)cc2nc1NC1CCCCC1 (stereo not drawn) | 6.3 | 7.7 | 1.8 | 21.8 | 33.8 | 5.1 | 21.8 | 33.8 | 1900 | 6.2 | – | –
CCCCNc1nc2cc(OC)ccc2nc1Cl | > 50 | – | 49.5 | 7.9 | 4.4 | – | 7.9 | 4.4 | 36200 | – | – | –
COc1ccc2nc(Cl)c(NCc3ccccc3)nc2c1 | > 50 | > 20 | 15.9 | 22.2 | 5.4 | – | 22.2 | 5.4 | 24500 | – | 25 | 5.3
CCCCNc1nc2ccc(OC)cc2nc1NCCCC | > 50 | – | 29.4 | 3.2 | 4.3 | – | 3.2 | 4.3 | 20900 | – | – | –
CCCCNc1nc2ccc(OC)cc2nc1NCc1ccccc1 | > 50 | – | 38.4 | 0.6 | 3.6 | – | 0.6 | 3.6 | 13600 | – | – | –
COc1ccc2nc(Nc3ccccc3)c(Nc3ccccc3)nc2c1 | 37.9 | – | 45.6 | 1 | 4.4 | – | 1 | 4.4 | 6500 | 1.2 | – | –
C[C@@H]1[C@H](O)[C@@H](C)/C=C/C=C/C=C/C=C/C=C/C=C/C=C/[C@H](O[C@@H]2O[C@H](C)[C@@H](O)[C@H](N)[C@@H]2O)C[C@@H]2O[C@](O)(C[C@@H](O)C[C@@H](O)[C@H](O)CC[C@@H](O)C[C@@H](O)CC(=O)O[C@H]1C)C[C@H](O)[C@H]2C(=O)O [AMPHOTERICIN B] | – | – | – | – | – | – | – | – | – | – | 0.4 | –

Reference: ChEMBL document CHEMBL3396970, “Synthesis and biological evaluation of novel 2,3-disubstituted quinoxaline derivatives as antileishmanial and antitrypanosomal agents” (Eur J Med Chem, 2015)
